Data taken from ChEMBL document CHEMBL4351031, “The development of 2-acetylphenol-donepezil hybrids as multifunctional agents for the treatment of Alzheimer's disease” (Bioorg Med Chem Lett, 2019).
The source made the active and inactive calls. The rule behind the calls is not given here.

What was measured:
[1] = target: T1, Amine oxidase [flavin-containing] A (Homo sapiens, UniProt P21397); experiment: Inhibition of human recombinant MAO-A using kynuramine as substrate measured after 30 mins by fluorimetric assay
T1 sequence (P21397 whole entry): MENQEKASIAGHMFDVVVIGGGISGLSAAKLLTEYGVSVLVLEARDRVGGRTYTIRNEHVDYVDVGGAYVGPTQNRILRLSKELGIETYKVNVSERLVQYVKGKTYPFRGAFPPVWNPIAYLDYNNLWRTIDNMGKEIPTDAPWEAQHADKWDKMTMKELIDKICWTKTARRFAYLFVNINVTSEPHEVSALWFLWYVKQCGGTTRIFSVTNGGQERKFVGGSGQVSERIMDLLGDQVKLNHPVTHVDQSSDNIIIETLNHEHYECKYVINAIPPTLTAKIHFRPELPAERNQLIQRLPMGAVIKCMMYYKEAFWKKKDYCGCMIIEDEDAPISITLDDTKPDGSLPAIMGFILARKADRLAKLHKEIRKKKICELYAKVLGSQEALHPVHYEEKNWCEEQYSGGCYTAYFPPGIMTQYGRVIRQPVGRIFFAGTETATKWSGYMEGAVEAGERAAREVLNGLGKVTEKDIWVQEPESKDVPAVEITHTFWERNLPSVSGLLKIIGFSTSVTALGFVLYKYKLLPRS
How it was run: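 Recombinant human MAO-A inhibition measured by a fluorimetric assay. Each value is the mean of three independent experiments, each run in triplicate, with SD reported.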

Acetylcholinesterase = Acetylcholinesterase (Electrophorus electricus, UniProt O42275); experiment: Inhibition of electric eel AChE using acetylthiocholine iodide incubated for 15 mins as substrate by Ellman's method
Acetylcholinesterase, sequence (O42275 whole entry): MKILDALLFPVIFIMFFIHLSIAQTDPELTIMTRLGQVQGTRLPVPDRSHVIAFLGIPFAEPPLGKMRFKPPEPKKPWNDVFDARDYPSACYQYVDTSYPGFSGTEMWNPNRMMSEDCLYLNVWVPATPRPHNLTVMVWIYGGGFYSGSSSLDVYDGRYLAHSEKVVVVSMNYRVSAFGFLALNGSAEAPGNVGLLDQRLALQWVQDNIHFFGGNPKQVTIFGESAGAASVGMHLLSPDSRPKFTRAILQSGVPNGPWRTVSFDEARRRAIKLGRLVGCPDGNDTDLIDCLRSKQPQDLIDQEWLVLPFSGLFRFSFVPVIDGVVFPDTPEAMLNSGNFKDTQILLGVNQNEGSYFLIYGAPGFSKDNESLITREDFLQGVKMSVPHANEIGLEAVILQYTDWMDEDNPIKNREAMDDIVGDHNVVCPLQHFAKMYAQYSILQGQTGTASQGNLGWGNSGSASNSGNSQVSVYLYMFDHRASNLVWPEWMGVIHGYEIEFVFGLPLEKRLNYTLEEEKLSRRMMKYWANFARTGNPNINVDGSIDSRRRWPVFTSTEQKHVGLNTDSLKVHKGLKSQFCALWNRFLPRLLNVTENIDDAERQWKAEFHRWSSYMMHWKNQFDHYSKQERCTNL

[2] = Selectivity index, ratio of IC50 for equine serum BuChE using S-butyrylthiocholine chloride as substrate to IC50 for electric eel AChE using acetylthiocholine iodide as substrate by Ellman's method
How it was run: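 Selectivity index is IC50(eqBuChE)/IC50(EeAChE). Both IC50s come from the modified Ellman method, using Electrophorus electricus AChE and equine serum BuChE. Each IC50 is the mean of three independent experiments, each run in triplicate.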

Cholinesterase = Cholinesterase (Equus caballus, UniProt P81908); experiment: Inhibition of equine serum BuChE using S-butyrylthiocholine chloride as substrate incubated for 15 mins by Ellman's method
Cholinesterase, sequence (P81908 whole entry): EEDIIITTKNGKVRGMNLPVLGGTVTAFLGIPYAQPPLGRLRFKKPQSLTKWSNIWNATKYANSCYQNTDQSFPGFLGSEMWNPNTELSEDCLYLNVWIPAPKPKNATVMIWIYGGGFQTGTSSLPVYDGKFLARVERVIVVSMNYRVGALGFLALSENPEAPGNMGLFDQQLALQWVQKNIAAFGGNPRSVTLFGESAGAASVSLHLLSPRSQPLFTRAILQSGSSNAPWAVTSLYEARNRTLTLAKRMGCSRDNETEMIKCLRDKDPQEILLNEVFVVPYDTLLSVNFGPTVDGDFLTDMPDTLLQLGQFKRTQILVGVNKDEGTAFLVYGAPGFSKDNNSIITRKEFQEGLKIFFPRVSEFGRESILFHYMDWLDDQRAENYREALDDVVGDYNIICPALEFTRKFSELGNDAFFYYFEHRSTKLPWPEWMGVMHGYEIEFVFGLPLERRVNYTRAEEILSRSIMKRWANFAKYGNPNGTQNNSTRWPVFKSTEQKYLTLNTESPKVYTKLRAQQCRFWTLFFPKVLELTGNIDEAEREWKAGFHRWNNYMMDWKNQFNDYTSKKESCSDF
How it was run: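 Modified Ellman method using equine serum BuChE. […] Values are the mean of three independent experiments, each run in triplicate, with SD.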

[3] = target: T2, Amine oxidase [flavin-containing] B (Homo sapiens, UniProt P27338); experiment: Inhibition of human recombinant MAO-B using kynuramine as substrate measured after 30 mins by fluorimetric assay
T2 sequence (P27338 whole entry): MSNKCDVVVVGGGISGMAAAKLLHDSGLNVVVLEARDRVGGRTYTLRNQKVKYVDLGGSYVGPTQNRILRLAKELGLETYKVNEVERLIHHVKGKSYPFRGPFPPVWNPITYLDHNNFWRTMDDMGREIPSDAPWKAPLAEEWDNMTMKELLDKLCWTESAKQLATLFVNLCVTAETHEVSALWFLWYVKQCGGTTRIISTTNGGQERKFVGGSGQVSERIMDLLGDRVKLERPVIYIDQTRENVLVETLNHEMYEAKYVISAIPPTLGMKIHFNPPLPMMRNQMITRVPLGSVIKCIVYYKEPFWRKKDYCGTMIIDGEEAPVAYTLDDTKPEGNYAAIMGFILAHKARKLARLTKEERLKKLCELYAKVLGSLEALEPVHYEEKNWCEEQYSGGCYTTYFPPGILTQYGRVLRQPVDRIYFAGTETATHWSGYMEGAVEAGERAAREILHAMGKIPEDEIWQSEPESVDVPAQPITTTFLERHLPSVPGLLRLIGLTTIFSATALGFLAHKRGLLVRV

[4] = target: Cholinesterase (Equus caballus) (UniProt P81908); experiment: Inhibition of equine serum BuChE using S-butyrylthiocholine chloride as substrate at 50 uM incubated for 15 mins by Ellman's method relative to control
Cholinesterase (Equus caballus), sequence (P81908 whole entry): as the sequence (P81908 whole entry) above

MAO-A = target: T3, MAO-A (Homo sapiens, UniProt P21397); experiment: Inhibition of human recombinant MAO-A using kynuramine as substrate at 10 uM measured after 30 mins by fluorimetric assay relative to control; settings: probe kynuramine
T3 sequence (P21397 whole entry): T1 sequence (P21397 whole entry)

[5] = Permeability of the compound at 100 ug/ml measured after compound dilution in PBS/EtOH buffer (70:30) by PAMPA-BBB assay
[6] = Metal chelating activity assessed as Cu2+-compound complex formation measured as red shift in absorption spectra at 37.5 uM measured after 30 mins in presence of 37.5 uM CuCl2 by UV-vis spectrophotometric analysis
[7] = Metal chelating activity assessed as mole fraction of the compound required for Cu2+ -compound complex formation at stoichiometry ratio of 1:1 at 37.5 uM measured after 30 mins in presence of 3.75 to 93.75 uM CuCl2 by UV-vis spectrophotometric analysis
How it was run: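 Cu2+ complex stoichiometry determined by the molar ratio method. Ascending amounts of CuCl2 were added to the test compound, at a final concentration of 37.5 μM. Absorbance was plotted against mole fraction, and the stoichiometry was taken from the intersection of two fitted straight lines. The final Cu2+ concentration started at 3.75 μM.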

[8] = target: Acetylcholinesterase (Electrophorus electricus) (UniProt O42275); experiment: Mixed inhibition of electric eel AChE at 1.5 to 6 uM preincubated with enzyme for 15 mins followed by substrate addition using acetylthiocholine iodide as substrate by double reciprocal Lineweaver-Burk plot analysis
Acetylcholinesterase (Electrophorus electricus), sequence (O42275 24-633 limits assumed): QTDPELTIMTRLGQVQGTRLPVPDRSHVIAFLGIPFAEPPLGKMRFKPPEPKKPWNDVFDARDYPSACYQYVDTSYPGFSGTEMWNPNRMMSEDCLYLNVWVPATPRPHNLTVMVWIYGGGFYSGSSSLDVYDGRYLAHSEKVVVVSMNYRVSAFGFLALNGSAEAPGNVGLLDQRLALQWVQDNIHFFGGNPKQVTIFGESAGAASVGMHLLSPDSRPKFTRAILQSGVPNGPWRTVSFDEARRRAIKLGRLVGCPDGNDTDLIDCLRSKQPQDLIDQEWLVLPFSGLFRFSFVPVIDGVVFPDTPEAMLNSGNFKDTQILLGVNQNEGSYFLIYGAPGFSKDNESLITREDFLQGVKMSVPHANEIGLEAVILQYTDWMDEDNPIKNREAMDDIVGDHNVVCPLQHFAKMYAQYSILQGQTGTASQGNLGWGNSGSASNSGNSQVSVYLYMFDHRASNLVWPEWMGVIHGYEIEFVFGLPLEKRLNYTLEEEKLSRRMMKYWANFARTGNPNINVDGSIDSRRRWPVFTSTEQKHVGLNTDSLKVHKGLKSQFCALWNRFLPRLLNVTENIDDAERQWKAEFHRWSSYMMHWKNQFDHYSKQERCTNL

[9] = Metal chelating activity assessed as Fe2+-compound complex formation at 37.5 uM measured after 30 mins in presence of 37.5 uM FeSO4 by UV-vis spectrophotometric analysis
[10] = Metal chelating activity assessed as Al3+-compound complex formation at 37.5 uM measured after 30 mins in presence of 37.5 uM AlCl3 by UV-vis spectrophotometric analysis
[11] = Metal chelating activity assessed as Zn2+-compound complex formation at 37.5 uM measured after 30 mins in presence of 37.5 uM ZnCl2 by UV-vis spectrophotometric analysis

SMILES | IC50 (Acetylcholinesterase) [µM] | Ratio IC50 [2] | IC50 (Cholinesterase) [µM] | IC50 [3] [µM] | inhibition [4] [%] | inhibition at 0.5 h, 10 µM (MAO-A) [%] | also measured
CC(=O)c1ccc(OCCCCCCN2CCC(Cc3ccccc3)CC2)cc1O | 7.1 | 9.4 | 66.9 | 15.8 | – | – | IC50 [1]: 22.1 µM
CC(=O)c1ccc(OCCCCCCCCCCCCN2CCC(Cc3ccccc3)CC2)cc1O | 9.5 | – | – | 25.8 | < 5 | < 10 | –
CCN(CCCOc1ccc(C(C)=O)c(O)c1)Cc1ccccc1 | 7.2 | 2.6 | 18.7 | 14.9 | – | < 10 | –
CC(=O)c1ccc(OCCCCCN2CCc3ccccc3C2)cc1O | 7.5 | – | – | 15.2 | < 5 | < 10 | –
CCN(CC)CCOc1ccc(C(C)=O)c(O)c1 | 35.2 | – | – | 11.7 | < 5 | < 10 | –
CCN(CC)CCCCOc1ccc(C(C)=O)c(O)c1 | 20.9 | – | – | 22.2 | < 5 | < 10 | –
CCN(CC)CCCCCCOc1ccc(C(C)=O)c(O)c1 | 16.3 | – | – | 22.1 | < 5 | < 10 | –
CC(=O)c1ccc(OCCCN2CCC(c3ccccc3)CC2)cc1O | 13.4 | 2.2 | 29.4 | 19.8 | – | – | IC50 [1]: 24.7 µM
CC(=O)c1ccc(OCCN2CCN(Cc3ccccc3)CC2)cc1O | 6.6 | – | – | 10.2 | 11.2 | – | IC50 [1]: 26.1 µM; Papp at 100 ug/ml [5]: 17.4 ×10⁻⁶ cm/s
CC(=O)c1ccc(OCCCCCCCCCCN2CCC(c3ccccc3)CC2)cc1O | 18.4 | – | – | 14.2 | 0.8 | < 10 | –
CC(=O)c1ccc(OCCCN2CCc3ccccc3C2)cc1O | 8.9 | – | – | 16.7 | < 5 | < 10 | –
COc1cc2c(cc1OC)CN(CCCCOc1ccc(C(C)=O)c(O)c1)CC2 | 15.9 | 3.5 | 56.4 | 15.7 | – | < 10 | –
CC(=O)c1ccc(OCCCCCCCCCN2CCC(Cc3ccccc3)CC2)cc1O | 8.5 | – | – | 27.9 | < 5 | < 10 | –
CCN(CCCCCCCCCCOc1ccc(C(C)=O)c(O)c1)Cc1ccccc1 | 6.5 | 7.8 | 50.7 | 23.4 | – | < 10 | –
CC(=O)c1ccc(OCCCN2CCC(Cc3ccccc3)CC2)cc1O | 11.7 | 5.4 | 63.1 | 18.7 | – | < 10 | –
CCN(CCCCOc1ccc(C(C)=O)c(O)c1)Cc1ccccc1 | 2.9 | 11.9 | 34.6 | 16.6 | – | < 10 | Activity [6]: Active; Ratio (mole fraction) [7]: 0.97; inhibition [8]: Active; Papp at 100 ug/ml [5]: 15.1 ×10⁻⁶ cm/s; Activity [9]: inactive; Activity [10]: inactive; Activity [11]: inactive
CCN(CCCCCCCCCCCCOc1ccc(C(C)=O)c(O)c1)Cc1ccccc1 | 7.7 | 5 | 38.9 | 33.1 | – | < 10 | –
CC(=O)c1ccc(OCCCCCN2CCC(Cc3ccccc3)CC2)cc1O | 8.2 | – | – | 20.8 | < 5 | < 10 | –
COc1cc2c(cc1OC)CN(CCCOc1ccc(C(C)=O)c(O)c1)CC2 | 10.1 | 5.7 | 57.9 | 13.8 | – | 8.1 | –
CCN(CCCCCOc1ccc(C(C)=O)c(O)c1)Cc1ccccc1 | 5.2 | 7.1 | 37.2 | 29.8 | – | < 10 | –
CCN(CCOc1ccc(C(C)=O)c(O)c1)Cc1ccccc1 | 18.9 | – | – | 13.8 | < 5 | < 10 | –
CC(=O)c1ccc(OCCCCCCCCCCN2CCC(Cc3ccccc3)CC2)cc1O | 9.2 | – | – | 21.6 | 13.8 | < 10 | –
CC(=O)c1ccc(OCCCCCCN2CCc3ccccc3C2)cc1O | 9.2 | 3.5 | 32.6 | 26.9 | – | – | IC50 [1]: 21.2 µM
CC(=O)c1ccc(OCCCCCCCCCN2CCN(Cc3ccccc3)CC2)cc1O | 6.7 | 2.9 | 19.8 | 21.6 | – | – | IC50 [1]: 19.7 µM
CCN(CC)CCCOc1ccc(C(C)=O)c(O)c1 | 26.7 | – | – | 16.1 | < 5 | < 10 | –
CC(=O)c1ccc(OCCCCN2CCc3ccccc3C2)cc1O | 5.9 | 8.1 | 47.5 | 12.8 | – | 6.3 | –
CC(=O)c1ccc(OCCCCCCCCCCN2CCN(Cc3ccccc3)CC2)cc1O | 6.9 | – | – | 17.3 | 15.1 | – | IC50 [1]: 19.8 µM
CC(=O)c1ccc(OCCCCCCCCCN2CCc3ccccc3C2)cc1O | 11.6 | – | – | 19.4 | < 5 | < 10 | –
CC(=O)c1ccc(OCCCCN2CCC(Cc3ccccc3)CC2)cc1O | 8.9 | – | – | 13.5 | < 5 | < 10 | –
CC(=O)c1ccc(OCCN2CCC(Cc3ccccc3)CC2)cc1O | 16.5 | – | – | 22.8 | < 5 | < 10 | –
